Data set [1] concerns the target T1, Aurora kinase A (Homo sapiens) (UniProt O14965).
T1 sequence (whole entry): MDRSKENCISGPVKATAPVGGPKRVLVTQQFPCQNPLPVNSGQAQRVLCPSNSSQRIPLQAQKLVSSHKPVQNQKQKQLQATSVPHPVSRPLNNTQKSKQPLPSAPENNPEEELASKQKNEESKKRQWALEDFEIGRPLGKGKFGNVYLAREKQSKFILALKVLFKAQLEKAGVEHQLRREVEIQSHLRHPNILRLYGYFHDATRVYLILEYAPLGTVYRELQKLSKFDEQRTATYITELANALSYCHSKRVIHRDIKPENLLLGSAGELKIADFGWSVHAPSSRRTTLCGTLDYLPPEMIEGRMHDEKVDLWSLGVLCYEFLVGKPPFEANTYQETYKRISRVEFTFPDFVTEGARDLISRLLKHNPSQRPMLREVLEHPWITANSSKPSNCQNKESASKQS
Briefly: Binding affinity to human AURA expressed in baculovirus in presence of anacardic acid. The method, boiled down:
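Baculovirus-expressed, C-terminally His6-tagged AURA purified on Ni-NTA. Intrinsic fluorescence quenching was read at 301 nm (excitation 280 nm), with inner-filter correction. Ka came from double-reciprocal FR and the Chipman method.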

Data set [2] concerns the target T1, Aurora kinase A (Homo sapiens). Briefly: Binding affinity to human AURA expressed in baculovirus. The procedure, abridged:
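Baculovirus-expressed, C-terminally His6-tagged AURA purified on Ni-NTA. Excitation was at 280 nm and quenching of intrinsic fluorescence was read at 301 nm, with inner-filter correction. FR came from a double-reciprocal plot, and Ka was calculated by the Chipman method.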

For data set [3] the target is unchanged. Briefly: Binding affinity to human AURA expressed in baculovirus in presence of ATP.
Data set [4] has the same target. Briefly: Activation of human AURA activity expressed in baculovirus cells by time course assay.
Data set [5] has the same target. Briefly: Activation of human AURA autophosphorylation activity. The method, boiled down:
(§1)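 Autophosphorylation read from the same gels: 1.5 µg histone H3 with AURA (40 ng) or AURB (120 ng) and [γ-32P]ATP, with or without compound at 25 and 50 µM in DMSO. Reactions precipitated with 25% TCA, resolved on 15% SDS-PAGE, then autoradiographed.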

The target of data set [6] is Aurora kinase B (Homo sapiens) (UniProt Q96GD4). Briefly: Activation of human AURB autophosphorylation activity. The method, boiled down:
as §1

Data set [7] has the same target. Briefly: Activation of human AURB mediated histone H3 phosphorylation by phosphoimager analyzer. The method, boiled down:
(§2)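 Compound (5–50 µM, in DMSO) preincubated 5 min at 30 °C, then [γ-32P]ATP added for 10 min. 25% TCA precipitation, 15% SDS-PAGE, autoradiography; phosphoimager quantitation of relative intensity versus DMSO control.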

Data set [8] has as its target T1, Aurora kinase A (Homo sapiens). Briefly: Activation of human AURA mediated histone H3 phosphorylation by phosphoimager analyzer. The procedure, abridged:
as §2

Data set [9] has the same target. Briefly: Activation of human AURA assessed as histone H3 phosphorylation. The procedure, abridged:
as §2

Substrate in data set [10]: C=CC/C=C\C/C=C\CCCCCCCc1cccc(O)c1C(=O)O
Briefly: Activity of human AURA expressed in baculovirus at 50 uM by phosphorimager analyzer. The procedure, abridged:
as §2

Substrate in data set [11]: C=CC/C=C\C/C=C\CCCCCCCc1cccc(O)c1C(=O)O
Briefly: Ratio of Kcat for human AURA to Km for human AURA. The method, boiled down: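 AURA kinase assay with H3 substrate, with increasing [γ-32P]ATP (2.5–15 µM) in the presence of DMSO or 50 µM compound; 5 min 30 °C preincubation, 10 min reaction, TCA precipitation, PAGE and phosphoimager quantitation. Km, Vmax and kcat fitted from activity against ATP concentration.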

Active and inactive are the calls of the source. The rule behind the calls is not given here.

As a reminder, the Km is the substrate concentration at which the rate is half of its maximum. Broadly, the Vmax is the rate approached at saturating substrate. The term kcat denotes the number of substrate molecules converted per active site and unit of time at saturation. Broadly, the kcat/Km is the turnover number divided by the Michaelis constant.

Chain of Aurora kinase B (Homo sapiens) (Q96GD4 whole entry): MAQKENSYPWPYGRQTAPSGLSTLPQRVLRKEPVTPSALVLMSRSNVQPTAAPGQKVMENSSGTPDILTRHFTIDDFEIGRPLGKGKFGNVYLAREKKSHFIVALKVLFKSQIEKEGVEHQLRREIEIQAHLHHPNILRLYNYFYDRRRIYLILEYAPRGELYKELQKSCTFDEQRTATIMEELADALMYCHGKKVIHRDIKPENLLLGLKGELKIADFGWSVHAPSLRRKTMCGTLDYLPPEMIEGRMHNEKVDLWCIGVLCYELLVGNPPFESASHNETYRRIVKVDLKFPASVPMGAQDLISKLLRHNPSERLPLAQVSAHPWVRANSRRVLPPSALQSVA

Turning to `Nc1ncnc2c1ncn2[C@@H]1O[C@H](COP(=O)(O)OP(=O)(O)OP(=O)(O)O)[C@@H](O)[C@H]1O`, the Ka turned out to be 27.5 nM⁻¹ in data set [1] and 5.7 µM⁻¹ in [2].

On to `C=CC/C=C\C/C=C\CCCCCCCc1cccc(O)c1C(=O)O`, for which the Ka in [3] turned out to be 10.1 µM⁻¹; in data set [2], 5.2 µM⁻¹. Moreover, the result in [4], in data set [5] and in data set [8] was Active. In addition, the outcome in [6] and in data set [7] was inactive. The Activity result in data set [9] is “Dose-dependent effect”.

B1: Aurora kinase A (Homo sapiens), O14965 (protein)
chain: T1 sequence (whole entry)
On to B1, for which, in data set [10], the Km worked out at 40.2 mM, the Vmax worked out at 62.5 mmol/min/mg and the kcat was 282 s⁻¹. Besides, the kcat/Km in data set [11] is 6.99 s⁻¹ mM⁻¹.

For the origin of these results see ChEMBL document CHEMBL1143242, “Specific small-molecule activator of Aurora kinase A induces autophosphorylation in a cell-free system” (J Med Chem, 2008).
